Assay outcomes from PubChem.
Autophagy HCS: autophagy modulators in MEF cells, primary screen, imaging, high-content, MEF GFP-LC3. 190,000 compounds, 0.98% hits. AID 463193, 2010. MEF GFP-LC3 puncta imaging; test concentration mostly 10 µM. calls only at 10 µM (by protocol);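 active means percentage of spot-positive cells more than 3 SD above its plate mean, without a fluorescence outlier flag or 80% toxicity; inconclusive means no clear call, values can overlap the other calls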;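 further: spot-positive cell cutoff set from DMSO-treated cells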
HSV replic up: enhancers of HSV replication in host cells, fold increase, host cell viability; HSV replication augmentation in cells; maximum fold increase; 220,000 compounds, 0.005% hits; in the data active means maximum fold increase above about 1.5; inconclusive means no clear call, values can overlap the other calls; tested in PC3 cells
Ins promoter up: insulin promoter activators in MIN6 cells, imaging, high-content screening, mouse beta cells; z-score at 5 µM; MIN6 insulin promoter-GFP reporter; stronger effect = higher value; 190,000 compounds, 0.3% hits;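 active means z-score above 3 at 5 µM with at least 500 cells counted in the well; inconclusive means wells under 500 cells, flagged as cytotoxic or low count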
MT stabilize HCS: microtubule stabilizers in HeLa cells, primary screen, imaging, high-content imaging. HeLa tubulin immunostaining HCS, 24 h; share of cells brighter than vehicle mean+2SD. % tubulin-high responders, % at 10 µM. 200,000 compounds, 0.83% hits. AID 2205, 2009;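 active means plate Z-score above 3 for both tubulin-high and condensed-nucleus cell shares, with cell loss under 80%, at 10 µM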;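 further: anti alpha tubulin signal scored within the nucleus-defined area of each cell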
Furin inhibitor: human furin inhibitors, primary screen, biochemical, fluorescence intensity | P09958 | purified furin, fluorogenic substrate cleavage | inhibition, % at 20 µM or 30 µM | 220,000 compounds, 0.061% hits; in the data active means inhibition above about 25%
Target sequence (P09958 108-714 limits assumed): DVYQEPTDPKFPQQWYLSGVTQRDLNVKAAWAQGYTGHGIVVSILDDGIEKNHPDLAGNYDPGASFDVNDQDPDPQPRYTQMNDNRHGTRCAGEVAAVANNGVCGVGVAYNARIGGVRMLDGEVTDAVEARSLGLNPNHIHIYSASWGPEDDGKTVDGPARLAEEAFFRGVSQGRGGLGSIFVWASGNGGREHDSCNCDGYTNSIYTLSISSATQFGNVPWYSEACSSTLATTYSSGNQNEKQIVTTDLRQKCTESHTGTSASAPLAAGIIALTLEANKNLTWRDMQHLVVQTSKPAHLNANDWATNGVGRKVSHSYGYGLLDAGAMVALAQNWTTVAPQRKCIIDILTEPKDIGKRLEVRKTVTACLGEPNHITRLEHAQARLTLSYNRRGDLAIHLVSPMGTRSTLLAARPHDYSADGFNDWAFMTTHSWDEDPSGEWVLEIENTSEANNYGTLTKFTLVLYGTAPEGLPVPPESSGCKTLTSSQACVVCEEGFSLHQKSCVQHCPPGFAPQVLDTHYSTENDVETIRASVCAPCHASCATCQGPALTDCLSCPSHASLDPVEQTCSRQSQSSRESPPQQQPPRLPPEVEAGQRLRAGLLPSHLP
bCat nuc transl: modulators of beta-catenin nuclear translocation, primary screen, imaging, HeLa cells, immunofluorescence, high-content; AID 1665, 2009; nuclear translocation activity, % at 5 µM; 190,000 compounds, 0.3% hits;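 active means nuclear translocation activity above 50% at 5 µM, with a well cell count of 50 or more; inconclusive means wells under 50 cells across six images, flagged as toxic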;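 further: per-cell ratio of nuclear to cytoplasmic median beta-catenin stain intensity; plate controls were DMSO negative control for no effect and GSK-3 inhibitor IX positive control for full effect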
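System: HeLa cells, endogenous beta-catenin; compound dosing: 5 µM primary single dose, 0.1% DMSO, 0.02–20 µM confirmation series; incubation: 24 h compound exposure at 37°C, 5% CO2; signal: beta-catenin immunofluorescence imaging with DAPI; evaluation: % activation, nuclear-to-cytoplasmic median beta-catenin signal ratio per cell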
* marks the source's active call; other numbers are inactive results; i = inactive; ? = inconclusive; . = not tested or not shown; + = active, no number. Hits are enriched below; roughly 1.9% of the tested compounds scored in any of these assays.

SMILES | Autophagy HCS | HSV replic up | Ins promoter up | MT stabilize HCS | Furin inhibitor | bCat nuc transl
Cc1sc(NC(=O)C2C3CCC(O3)C2C(=O)O)nc1-c1ccc(CC(C)C)cc1 (centres undefined) | i | i | 0.6 | 8 | -10 | 0
CC1=C([N+](=O)[O-])C(c2ccccc2)C2=C(N1)c1ccccc1C2=O (centres undefined) | + | i | 0.17 | 9.9* | 1 | -2
CCN1C/C(=C/c2cccc([N+](=O)[O-])c2)C(=O)/C(=C/c2cccc([N+](=O)[O-])c2)C1 | i | i | 0.13 | 42* | -26 | 13
CCCCCN=CC1=C(O)CC(c2ccccc2)CC1=O (centres undefined) | i | i | 0.3 | 4 | -21 | -3
O=C1CC(c2ccccc2)CC2=C1C=Nc1ccccc1N2 (centres undefined) | i | i | -0.24 | 21* | -20 | 4
C=CCSc1ncccc1C(=O)NCc1ccccc1 | i | i | -0.65 | 5 | -24 | -2
N=c1c2c(-c3ccccc3)c(-c3ccccc3)n(Cc3ccco3)c2ncn1CCCN1CCOCC1 | i | i | -1.2 | 44 | -19 | 7
CN(C)CCCSc1nc2ccccc2s1 | i | i | 0.24 | 3 | -19 | -1
COc1ccc(-c2[nH]ncc2CN(C)CC2CCCCO2)cc1F (centres undefined) | + | i | 0.03 | . | -13 | 1
Cc1ccc(CN2C(=O)[C@H]3Cc4c([nH]c5ccccc45)C(C)(C)N3C2=O)cc1 | . | i | . | . | . | .
N#Cc1c(-c2ccccc2)cc(C2CC2)nc1SCC(=O)c1cccs1 | + | . | 2.1 | 6 | -9 | 5
Cc1cnc(C(=O)Nc2ccccc2-c2nnn(CC(=O)NC3CCCC3)n2)cn1 | + | i | -0.12 | 5 | 6 | -1
COc1ccccc1NC(=O)C1=C(C)Nc2nc(-c3cccs3)nn2C1c1cccc(O)c1 (centres undefined) | + | . | -1.2 | 4 | 8 | -4
N=c1c2c(-c3ccccc3)c(-c3ccccc3)n(Cc3ccccc3)c2ncn1CCO | + | i | 0.26 | 3 | -14 | -1
Cc1cccc(C)c1OCCNC(=O)C(=O)NCc1ccco1 | i | i | -0.12 | 11 | -20 | 59*
Cc1cc2oc(C(=O)N(Cc3ccccc3)c3ccccn3)cc(=O)c2cc1Cl | . | i | 0.25 | . | -23 | 0
CC1(C(=O)NCCN2CCOCC2)C=CCN1C(=O)c1ccccc1 (centres undefined) | + | i | 0.36 | 2 | -19 | -3
CC(C)N(Cc1nc(-c2ccccc2)no1)C(=O)C(Cl)(Cl)Cl | i | i | 0.17 | 3 | -26 | -3
O=C(N/N=C/c1cccc(C(F)(F)F)c1)c1cc2c(s1)-c1ccccc1CC2 | i | i | -0.37 | 14 | -33 | 2
Cc1ccc(-c2nc(C=Nc3ccc(O)cc3)c(O)o2)cc1 | i | i | 0.23 | 8 | -11 | 1
CC(CCc1ccccc1)NC(=O)CSc1ccccc1 (centres undefined) | + | i | 0.02 | 4 | 4 | -1
Cc1ccc(SCC(=O)N=C2NC(=O)CS2)cc1 | i | i | -0.39 | 3 | -13 | 0
COC(=O)c1ccc2nc(C)cc(Nc3ccccc3C)c2c1 | i | . | -0.47 | 4 | -27 | -4
Cn1c(N)c(C(=O)COC(=O)C2=NNC(=O)CC2)c(=O)n(C)c1=O | . | i | 0.1 | . | -14 | 0
Cc1cc(=O)oc2cc(OCC(=O)OCC(=O)NC3CC3)ccc12 | i | i | 3.8* | 3 | -8 | -1
SMILES | Autophagy HCS | HSV replic up | Ins promoter up | MT stabilize HCS | Furin inhibitor | bCat nuc transl
COCCNC(=S)N(C)C1(c2ccccc2Cl)CCCCC1=O (centres undefined) | i | i | -0.41 | 4 | -17 | -3
COC(=O)c1cn(C(=O)c2ccc(C)cc2C)c2ccccc12 | i | i | 0.71 | 15* | -24 | -2
Cc1ccc(S(=O)(=O)c2c(C(=O)c3ccccc3)cnc3cc4c(cc23)OCCO4)cc1 | i | i | -0.35 | 4 | -17 | -1
O=C(C(=C1NCCN1)n1cncn1)c1ccccc1 | + | i | -0.19 | 2 | -20 | .
Cn1ccnc1C(=O)c1cc(=O)c2ccccc2o1 | i | i | 0.27 | 2 | -20 | -3
CC(CCc1ccccc1)NC(=O)CSc1cccc[n+]1[O-] (centres undefined) | i | i | 0.29 | 3 | -30 | -3
